The text below walks through data of ChEMBL document CHEMBL1671633 (Antimicrob Agents Chemother, 2008).

Data set [1] is described as follows: Tmax in healthy human at 400 mg, po qd coadministered with 900 mg, po thrice weekly of rifapentine on day 5 post compound dose measured on day 19 post compound dose by HPLC. Format: ADME, organism-based. Particulars: in vivo. Summed up:
(§1)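 Healthy volunteers took oral MXF 400 mg once daily with a continental breakfast (750 kcal, 20% fat). Sampling was on day 4 (after four doses, MXF alone) or on day 19 (with 900 mg RPT thrice weekly added from day 5; 72-h sampling). Plasma MXF was measured by validated HPLC with fluorescence detection (standard curve 0.20–15 µg/ml). Tmax was derived noncompartmentally.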

Data set [2] in a line: Cmax in healthy human at 400 mg, po qd coadministered with 900 mg, po thrice weekly of rifapentine on day 5 post compound dose measured on day 19 post compound dose by HPLC. Format: ADME, organism-based. Further details: dose 400 mg, route oral. The note with it: in vivo.
In data set [3] the test system is Homo sapiens. The data set can be described thus: Tmax in healthy human assessed as 25-desacetyl-rifapentine level at 900 mg, po administered as a single dose measured on day 5 post compound dose by HPLC. It is filed as ADME, organism-based. Particulars: in vivo. The gist of the method: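 Healthy volunteers took a single oral 900 mg rifapentine dose on day 5, after a continental breakfast (750 kcal, 20% fat), alongside ongoing 400 mg daily MXF. Plasma was sampled predose and at 2, 4, 6, 8, 10, 12, 24, 34 and 48 h. 25-desacetyl-RPT was measured by validated HPLC with UV detection and trimipramine internal standard. Tmax was derived noncompartmentally.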

A short description of data set [4]: AUC (0 to 24 hrs ) in healthy human at 400 mg, po qd coadministered with 900 mg, po thrice weekly of rifapentine on day 5 post compound dose measured on day 19 post compound dose by HPLC. It is filed as ADME, organism-based. The arrangement: time < 24 hr, dose 400 mg, route oral. Particulars: plasma.
The test system of data set [5] is Homo sapiens. The data set can be described thus: AUC (0 to 48 hrs) in healthy human assessed as 25-desacetyl-rifapentine level at 900 mg, po thrice weekly measured on day 19 post compound dose by HPLC. It is filed as ADME, organism-based, Plasma. Further details: dose 900 mg, time < 48 hr, route oral. Particulars: in vivo. The gist of the method: (§2)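 Blood was drawn predose and at 2, 4, 6, 8, 10, 12, 24, 34 and 48 h after the first dose (day 5), and again on day 19 after 7 thrice-weekly doses (72-h sampling). Rifapentine and 25-desacetyl-rifapentine were measured by validated HPLC-UV with trimipramine as internal standard. Parameters came from noncompartmental analysis, with AUC truncated at 48 h.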

In data set [6] the test system is Homo sapiens. The data set is described as follows: AUC (0 to 48 hrs) in healthy human assessed as 25-desacetyl-rifapentine level at 900 mg, po administered as a single dose measured on day 5 post compound dose by HPLC. Format: ADME, organism-based, Plasma. The arrangement: dose 900 mg, time < 48 hr, route oral. Particulars: in vivo. Summed up:
as §2

For data set [7], the system named is Homo sapiens. The data set can be described thus: Toxicity in healthy human assessed as incidence of adverse events at 400 mg, po qd coadministered with 900 mg, po thrice weekly of rifapentine on day 5 post compound dose measured on day 19 post compound dose. The note with it: in vivo. Format: organism-based. The gist of the method: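 Doses were given after a continental breakfast, with no other medications, alcohol or smoking allowed. Adherence was tracked by pill counts and medication diaries, and adverse events were recorded during and after dosing.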

Data set [8] can be described thus: Tmax in healthy human at 400 mg, po qd measured on day 4 by HPLC. The note with it: in vivo. Format: ADME, organism-based. The gist of the method: as §1
The nature of data set [9]: AUC (0 to 24 hrs ) in healthy human at 400 mg, po qd measured on day 4 by HPLC. It is filed as ADME, organism-based. The arrangement: time < 24 hr, dose 400 mg, route oral. Particulars: plasma.
A short description of data set [10]: Half life in healthy human at 900 mg, po thrice weekly measured on day 19 post compound dose by HPLC. It is filed as ADME, organism-based. The note with it: in vivo. The gist of the method: as §2
Data set [11] in a line: Cmax in healthy human at 900 mg, po thrice weekly measured on day 19 post compound dose by HPLC. Format: ADME, organism-based. Further details: dose 900 mg, route oral. The note with it: in vivo. Summed up: as §2
Data set [12] has as its system Homo sapiens. The data set can be described thus: Ratio of Apparent oral clearance in healthy human at 900 mg, po thrice weekly measured on day 19 post compound dose to Apparent oral clearance in healthy human at 900 mg, po administered as a single dose measured on day 5. The note with it: in vivo.
In data set [13] the test system is Homo sapiens. The data set is described as follows: Ratio of Tmax in healthy human at 900 mg, po thrice weekly measured on day 19 post compound dose to Tmax in healthy human at 900 mg, po administered as a single dose measured on day 5. Particulars: in vivo.
A short description of data set [14]: Cmax in healthy human at 900 mg, po administered as a single dose measured on day 5 post compound dose by HPLC. Format: ADME, organism-based. The arrangement: dose 900 mg, route oral. Particulars: in vivo. Summed up:
as §2

The nature of data set [15]: AUC (0 to 48 hrs) in healthy human at 900 mg, po thrice weekly measured on day 19 post compound dose by HPLC. It is filed as ADME, organism-based. Further details: time < 48 hr, dose 900 mg, route oral. Particulars: plasma. The gist of the method: as §2
Data set [16] in a line: Apparent oral clearance in healthy human at 900 mg, po administered as a single dose measured on day 5 post compound dose by HPLC. It is filed as ADME, organism-based. The note with it: in vivo. Summed up: as §2
Data set [17] deals with Homo sapiens. The data set can be described thus: Ratio of AUC (0 to 48 hrs) in healthy human at 900 mg, po thrice weekly measured on day 19 post compound dose to AUC (0 to 48 hrs) in healthy human at 900 mg, po administered as a single dose measured on day 5 post compound dose. The note with it: in vivo. It is filed as ADME, organism-based. Summed up: (§3)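 Healthy volunteers took oral RPT 900 mg thrice weekly, alongside MXF 400 mg daily, after a 750-kcal breakfast. Plasma was sampled over 48 h after the first RPT dose (day 5) and over 72 h after the seventh dose (day 19). RPT was measured by validated HPLC-UV with a trimipramine internal standard. Parameters were derived noncompartmentally, with AUC over 48 h, and compared as day 19/day 5 geometric mean ratios with 90% CI.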

Data set [18] is described as follows: Half life in healthy human at 900 mg, po administered as a single dose measured on day 5 post compound dose by HPLC. Format: ADME, organism-based. The note with it: in vivo. Summed up:
as §2

The subject of data set [19] is Homo sapiens. The data set is described as follows: Ratio of Half life in healthy human at 900 mg, po thrice weekly measured on day 19 post compound dose to Half life in healthy human at 900 mg, po administered as a single dose measured on day 5. Particulars: in vivo.
For data set [20], the system named is Homo sapiens. The data set is described as follows: Volume of distribution in healthy human at 900 mg, po administered as a single dose measured on day 5 post compound dose by HPLC. Format: ADME, organism-based. The note with it: in vivo. Summed up:
as §2

Data set [21] can be described thus: Tmax in healthy human at 900 mg, po thrice weekly measured on day 19 post compound dose by HPLC. It is filed as ADME, organism-based. Particulars: in vivo. Summed up:
as §3

Data set [22] deals with Homo sapiens. The data set can be described thus: Ratio of Cmax in healthy human at 900 mg, po thrice weekly measured on day 19 post compound dose to Cmax in healthy human at 900 mg, po administered as a single dose measured on day 5. Particulars: in vivo.
A short description of data set [23]: AUC (0 to 48 hrs) in healthy human at 900 mg, po administered as a single dose measured on day 5 post compound dose by HPLC. It is filed as ADME, organism-based. Particulars: plasma. The arrangement: time < 48 hr, dose 900 mg, route oral. Summed up: as §2
For data set [24], the system named is Homo sapiens. The data set can be described thus: Ratio of Volume of distribution in healthy human at 900 mg, po thrice weekly measured on day 19 post compound dose to Volume of distribution in healthy human at 900 mg, po administered as a single dose measured on day 5. The note with it: in vivo.
Data set [25] can be described thus: Apparent oral clearance in healthy human at 900 mg, po thrice weekly measured on day 19 post compound dose by HPLC. Format: ADME, organism-based. Particulars: in vivo. The gist of the method:
as §2

Data set [26] in a line: Tmax in healthy human at 900 mg, po administered as a single dose measured on day 5 post compound dose by HPLC. Format: ADME, organism-based. The note with it: in vivo. The gist of the method: as §3
In data set [27] the test system is Homo sapiens. The data set is described as follows: Volume of distribution in healthy human at 900 mg, po thrice weekly measured on day 19 post compound dose by HPLC. The note with it: in vivo. It is filed as ADME, organism-based. The gist of the method:
as §2

`COc1c(N2C[C@@H]3CCCN[C@@H]3C2)c(F)cc2c(=O)c(C(=O)O)cn(C3CC3)c12` [MOXIFLOXACIN]: the Tmax – broadly, the time at which the peak concentration occurs – in [1] is 2.6 h; in the data set on Homo sapiens [3] it was 24.9 h; in data set [8], 2.37 h. Also, the Cmax (commonly the highest concentration seen after dosing) in data set [2] came to 3330 ng/mL. Moreover, the exposure (AUC) (in general, concentration integrated over time) at 24 h in data set [4] was determined as 34.4 µg·h/mL; in data set [9], 41.9 µg·h/mL. The area under the curve (AUC) in the data set on Homo sapiens [5] was 369.9 µg·h/mL; in the data set on Homo sapiens [6], 461.7 µg·h/mL. Moreover, the Activity entry in the data set with Homo sapiens [7] is on record as “Non-toxic”.

With `CO[C@H]1/C=C/O[C@@]2(C)Oc3c(C)c(O)c4c(O)c(c(/C=N/N5CCN(C6CCCC6)CC5)c(O)c4c3C2=O)NC(=O)/C(C)=C\C=C\[C@H](C)[C@H](O)[C@@H](C)[C@@H](O)[C@@H](C)[C@H](OC(C)=O)[C@@H]1C` [RIFAPENTINE], the half-life (in general, the time needed for the level to fall by half in the phase considered) in data set [10] was 14.8 h; in data set [18], 18.5 h. Besides, the Cmax came out at 21200 ng/mL in data set [11] and 21900 ng/mL in data set [14]. The Ratio amounted to 1.36 with Homo sapiens [12]; 0.93 in the data set on Homo sapiens [13]; 0.78 in the data set on Homo sapiens [19]; 0.96 with Homo sapiens [22]; 1.07 in the data set with Homo sapiens [24]. For the same molecule, in data set [15], the AUC at 48 h came to 410 µg·h/mL. The CL/F (as a rule, the apparent clearance, not corrected for the fraction that reaches the circulation) in data set [16] was 26.5 mL/min; in [25], 36.2 mL/min. Also, the “Ratio AUC” value in the data set on Homo sapiens [17] stood at 0.8. Besides, the results for the Vd in the data set on Homo sapiens [20] and in the data set on Homo sapiens [27] were 40.7 L and 43.7 L, respectively. The Tmax turned out to be 4.77 h in data set [21] and 5.08 h in data set [26]. The AUC(0-t) (as a rule, exposure summed from dosing to a finite time, without extrapolation to infinity) at 48 h in [23] came out at 513 µg·h/mL.
